TLR9-MyD88 inh – inhibitors of TLR9-MyD88 association in cells, primary screen, cell-based, CHO, BLA complementation, fluorescence; Toll-like receptor 9 (Homo sapiens) + Myeloid differentiation primary response protein …; CCF4 FRET ratio; inhibition, % at 4.98 µM; 340,000 tested, 0.21% active; AID 504734, 2011;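 active means inhibition above the mean over all tested compounds plus 3 SD, cut at about 21% in these data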;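 further: 0% = DMSO only wells and 100% = clavulanate BLA inhibitor control wells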
TLR4-MyD88 BLA – inhibitors of TLR4-MyD88 association in cells, primary screen, cell-based, HeLa CL3-4, BLA complementation, FRET ratio; Toll-like receptor 4 (Homo sapiens) + Myeloid differentiation primary response protein …; HeLa CL3-4 TLR4/MyD88 BLA complementation; inhibition, % at 8.4 µM; 200,000 tested, 0.18% active; in the data active means inhibition above about 25%;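 further: 0% = vehicle and 100% = reference inhibitor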
Target sequence (O00206 whole entry, looked up): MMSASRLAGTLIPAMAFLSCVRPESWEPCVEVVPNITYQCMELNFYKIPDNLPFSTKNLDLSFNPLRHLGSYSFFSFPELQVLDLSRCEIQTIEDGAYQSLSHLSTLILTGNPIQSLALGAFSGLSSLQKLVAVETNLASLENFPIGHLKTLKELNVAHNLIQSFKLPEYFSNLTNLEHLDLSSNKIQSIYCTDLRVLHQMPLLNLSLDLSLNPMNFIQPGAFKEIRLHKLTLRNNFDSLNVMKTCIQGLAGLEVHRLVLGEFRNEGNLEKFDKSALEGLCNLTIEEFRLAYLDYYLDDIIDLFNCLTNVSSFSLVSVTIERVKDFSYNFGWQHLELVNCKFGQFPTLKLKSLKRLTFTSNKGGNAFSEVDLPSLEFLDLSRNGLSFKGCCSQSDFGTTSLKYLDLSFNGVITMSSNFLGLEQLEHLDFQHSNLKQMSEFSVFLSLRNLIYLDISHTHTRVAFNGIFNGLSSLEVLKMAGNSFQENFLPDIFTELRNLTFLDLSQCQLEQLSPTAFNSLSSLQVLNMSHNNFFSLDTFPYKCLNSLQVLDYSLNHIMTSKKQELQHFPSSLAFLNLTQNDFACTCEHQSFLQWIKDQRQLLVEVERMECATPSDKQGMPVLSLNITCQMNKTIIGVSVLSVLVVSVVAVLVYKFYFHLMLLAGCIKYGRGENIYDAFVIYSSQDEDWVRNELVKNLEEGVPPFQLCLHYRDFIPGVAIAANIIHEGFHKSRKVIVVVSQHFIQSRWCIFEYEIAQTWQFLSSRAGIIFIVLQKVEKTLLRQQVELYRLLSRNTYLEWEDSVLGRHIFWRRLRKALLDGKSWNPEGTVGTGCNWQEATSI
Target sequence (Q99836 whole entry, looked up): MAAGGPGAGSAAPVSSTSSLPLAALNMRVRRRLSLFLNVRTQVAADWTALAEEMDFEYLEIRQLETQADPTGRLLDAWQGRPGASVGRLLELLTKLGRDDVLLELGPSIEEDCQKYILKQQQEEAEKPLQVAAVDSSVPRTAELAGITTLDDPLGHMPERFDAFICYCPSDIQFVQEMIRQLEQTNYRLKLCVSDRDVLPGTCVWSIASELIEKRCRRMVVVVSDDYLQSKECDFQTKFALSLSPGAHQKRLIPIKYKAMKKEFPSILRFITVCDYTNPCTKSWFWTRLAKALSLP
NOD2 RIPK2 PPI – NOD2-RIPK2 binding disruptors in cells, primary screen, fluorescence, CHO cells, BLA complementation. Receptor-interacting serine/threonine-protein kinase 2 (Homo sapiens), O43353. CCF4 ratio. inhibition, % at 4.98 µM. 360,000 tested, 0.38% active. AID 624267, 2012; in the data active means inhibition above about 21%;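 further: 0% = vehicle only and 100% = reference blocker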
B2AR ag – beta2AR agonists driving receptor internalization, primary screen, cell-based, FAP fluorogen, flow cytometry. Am2.2-beta2AR cells. response, % (test concentration not listed). 340,000 tested, 0.43% active;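 active means response above a set limit, near 3 SD of response in nonfluorescent compounds, cut at about 42% in these data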
Dynein transport – inhibitors of GR-EGFP nuclear translocation, primary screen, dynein cargo transport inhibitor project, imaging, high-content, 3617.4 mouse cells. z-score, hits read low. AID 1381, 2008. test concentration mostly 20 µM; stimulated with dexamethasone, 1 µM; active compounds read low. 220,000 tested, 0.47% active;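 active means plate z-score of nuclear minus cytoplasmic receptor signal below a set negative limit, without overly bright fluorescence or cell loss, cut at about -3.5 in these data, passing the limit was not always enough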;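 further: z-score of nuclear minus cytoplasmic ring GR-EGFP intensity difference per well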
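Schedule: 48 h induction, then 1 h compound, then 30 min agonist, 37 °C. Buffer or medium: tetracycline-free induction medium containing charcoal-stripped FBS. Reagent: 1.0 µM final dexamethasone stimulus. Evaluation: nuclear versus cytoplasmic GR-EGFP signal, averaged per well. Signal: high-content fluorescence imaging after fixation.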
ABHD5-PLIN5 inh – ABHD5-PLIN5 interaction inhibitors, primary screen, cell lysate, split luciferase complementation, luminescence; Perilipin-5 (Homo sapiens) + 1-acylglycerol-3-phosphate O-acyltransferase ABHD5 (Homo …; Split G. princeps luciferase complementation, 4 h; inhibition, % at 4 µM; 360,000 tested, 0.78% active; AID 602281, 2012;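 active means inhibition above the mean inhibition across every tested compound plus 3 SD, cut at about 22% in these data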;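 further: 0% = DMSO only wells and the 100% control is not disclosed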
NOD2 RIPK2 conf – NOD2-RIPK2 binding disruptors, retest, confirmation, fluorescence, CHO cells, BLA complementation, triplicate | shares compounds with NOD2 RIPK2 PPI | AID 624370, 2012 | inhibition, % at 4.98 µM | 1,200 tested, 70% active | CCF4 FRET;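 active means mean inhibition across replicates above a set limit taken from the earlier primary screen, cut at about 21% in these data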;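 further: 0% = DMSO-only wells and the high end = clavulanate BLA-blocked wells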
BLA counter – NOD2-RIPK2 counterscreen BLA reporter activity. shares compounds with NOD2 RIPK2 PPI. CHO BLA reporter, CCF4 FRET ratio. inhibition, % at 4.98 µM. 1,200 tested, 57% active;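 active means mean inhibition above the low-control mean inhibition plus three low-control SD, cut at about 11% in these data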;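 further: 0% = DMSO only wells and 100% = clavulanate high control wells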
Starred values were filed as active, the others as inactive; / = no result given. This is a sample that favours compounds with a hit; in the whole collection about 1.6% have one here.

SMILES | TLR9-MyD88 inh | TLR4-MyD88 BLA | NOD2 RIPK2 PPI | B2AR ag | Dynein transport | ABHD5-PLIN5 inh | NOD2 RIPK2 conf | BLA counter
O=c1ccsn1Cc1ccccc1 | 1.7 | 7.5 | 27.0* | 21.1 | -3.42 | 82.1* | -3.7 | 1.2
O=C(NNc1c2ccccc2nc2ccccc12)c1ccc(O)cc1O | -8.8 | -3.0 | -10.5 | 18.9 | -0.869 | 19.9 | / | /
COc1ccc(Nc2nnc(SCC(=O)N3CCCC3)s2)cc1 | -3.8 | -3.2 | -5.2 | 1.5 | 0.917 | -4.7 | / | /
Cc1ccc(-n2nc3c(N4CCC(C(=O)NCc5ccccc5C)CC4)nnc(C)c3c2C)cc1 | 5.7 | / | 24.0* | 16.1 | / | 12.0 | 36.5* | 7.4
CC1=C(C(=O)N2CCCCCC2)CC(CC(=O)NC2CCCCC2)C(=O)N1Cc1ccc(C(C)(C)C)cc1 (configuration not stated) | / | / | 3.3 | / | / | -5.6 | / | /
CNS(=O)(=O)c1cc(N(C)S(=O)(=O)c2ccc(C)cc2)c(C)cc1C | -11.3 | -2.7 | -4.0 | 4.7 | -0.764 | -1.6 | / | /
CCOC(=O)[C@]12CCCC=C1N(Cc1ccccc1)C(=O)[C@H](CC(=O)NCC13CC4CC(CC(C4)C1)C3)C2 | / | / | -14.2 | / | / | -11.4 | / | /
Cc1cc(C)c2c(=O)n(CC(=O)N3CCC(Cc4ccccc4)CC3)sc2n1 | / | 7.3 | / | / | -1.51 | / | / | /
CC1CC(C)C(=NNC(N)=O)C(C(O)CC2CCC(=O)NC2=O)C1 (configuration not stated) | -5.2 | / | 25.5* | -6.8 | / | -1.2 | 2.4 | 0.1
OCCN1CCN(c2nccn3ccnc23)CC1 | / | / | -4.6 | / | / | -1.2 | / | /
Cc1cccc(C)c1NC(=O)C(c1ccncc1)n1c(=O)c(-c2cc3ccccc3[nH]2)nc2ccccc21 (configuration not stated) | / | / | 47.1* | / | / | 7.6 | 44.1* | 63.4*
O=C1CCN2C=Nc3cccc4ccc1c2c34 | 16.0 | 10.8 | 22.7* | 0.2 | 0.225 | -15.8 | 32.2* | 38.1*
N#Cc1cc(-c2ccccc2)[nH]c1-c1nccc2ccccc12 | -1.2 | / | 2.5 | -15.5 | 0.197 | -10.0 | / | /
CCc1ccc(CN(C)C(=O)c2cc(COc3ccc(-n4cncn4)cc3)on2)cc1 | 8.2 | / | 9.1 | -4.8 | / | -3.4 | / | /
Cc1ccccc1-c1cc2nc(NCCc3ccncc3)n(C)c(=O)c2s1 | / | / | 8.0 | / | / | 5.4 | / | /
Cc1cc(-c2cc(NC=O)c3ncc(-c4cccc(C(=O)NCCN(C)C)c4)n3c2)cc(C)c1O | / | / | 12.8 | / | / | 4.8 | / | /
COc1ccc(C(C(=O)Nc2ccc3c(c2)OCCO3)n2c(=O)c(-c3cc4ccccc4[nH]3)nc3ccccc32)cc1 (configuration not stated) | / | / | 44.8* | / | / | 18.3 | 42.6* | 65.2*
O=C(NNC(=O)C(c1ccccc1)c1ccccc1)c1ccccc1O | -2.0 | / | -8.1 | / | / | -1.7 | / | /
Nc1nc2c(ncn2[C@@H]2O[C@H](CNCc3cnc(N4CCOCC4)nc3)[C@@H](O)[C@H]2O)c(=O)[nH]1 | / | / | -4.7 | / | / | -1.9 | / | /
CCN(C(=O)c1ccc(NC(C)=O)cc1)c1ccccc1C | -7.4 | 5.8 | -3.6 | -16.2 | -0.309 | -5.6 | / | /
NC(=O)N/N=C/c1ccccc1OC(=O)c1cc2ccccc2oc1=O | 4.7 | / | -2.6 | -5.2 | / | 2.1 | / | /
O=C(CN1C(=O)c2ccccc2S1(=O)=O)NCCSCc1cccc(Cl)c1 | 4.1 | / | 28.7* | 4.1 | / | 0.5 | 1.6 | -0.5
Cc1cc(OCCn2cc(/C(N)=N/O)c3ccccc32)ccc1Cl | 4.3 | -15.3 | 23.1* | 6.7 | -0.637 | 1.7 | 10.6 | 7.5
CCOc1ccc(S(=O)(=O)N2CCC(C(=O)NCc3ccco3)CC2)cc1C | -3.0 | / | 2.6 | -15.2 | / | -14.9 | / | /
O=c1ccc2cc(O)c(O)cc2o1 | 8.6 | 11.8 | 22.8* | -2.5 | 0.268 | 0.7 | 22.7* | 36.5*
SMILES | TLR9-MyD88 inh | TLR4-MyD88 BLA | NOD2 RIPK2 PPI | B2AR ag | Dynein transport | ABHD5-PLIN5 inh | NOD2 RIPK2 conf | BLA counter
Cc1c(Cl)cccc1NC(=S)NCc1ccc(Cl)cc1 | -12.7 | 1.3 | 21.7* | 4.0 | 0.625 | -7.0 | -5.9 | -3.4
Cc1ccc(C(=O)/C=C/c2cn(CC(O)CN3CCOCC3)c3ccccc23)cc1 (configuration not stated) | 19.1 | 5.4 | 22.8* | 5.2 | 1.86 | 20.1 | 36.2* | 35.4*
COC(=O)C1CN(C(=O)C(C)Oc2ccc(C(C)C)cc2)c2ccccc2O1 (configuration not stated) | -5.9 | / | -5.8 | 2.6 | / | 0.4 | / | /
OC[C@H]1O[C@@H](c2nc(-c3cccc4ccccc34)no2)[C@H](O)[C@@H]1O | / | / | -3.1 | / | / | 3.0 | / | /
CC(=O)N1CCN(c2ccc(NC(=O)c3ccc([N+](=O)[O-])o3)cc2Cl)CC1 | 4.1 | / | 28.2* | 10.7 | / | -4.3 | 26.7* | 6.4
O=[N+]([O-])c1ccc(N/N=C/c2cccc(O)c2)cc1 | 6.8 | / | 21.5* | -8.6 | / | -10.8 | 24.1* | 32.4*
Cc1ccc(S(=O)(=O)N2C[C@]3(O)C[C@@H]4C(=O)N(c5ccccc5)C(=O)[C@@H]4C[C@]3(OC(=O)NCc3ccccc3)C2)cc1 | -4.3 | / | -4.2 | / | / | 5.0 | / | /
Cc1ccc(-c2noc(CCC(=O)NCCCN3CCN(c4cccc(Cl)c4)CC3)n2)cc1 | -5.0 | -3.8 | 29.2* | 11.1 | 2.57 | 11.3 | 14.7 | -1.2
COc1ccc(Nc2nnc(SCC(=O)N3CC(=O)Nc4ccccc43)s2)cc1 | -1.4 | 3.0 | 26.6* | -29.5 | 1.4 | -2.0 | 3.5 | -7.6
